Consider 5 compounds from ChEMBL document CHEMBL1799968, “Dimethyl-diphenyl-propanamide derivatives as nonsteroidal dissociated glucocorticoid receptor agonists” (J Med Chem, 2010).

SMILES strings stand for the structures.

Series [1] has as its system Rattus norvegicus. Kind of series: Serum concentration in fasted Sprague-Dawley rat at 30 mg/kg, po after 6 hrs. The following applies: in vivo.
Series [2] has as its system Rattus norvegicus. Kind of series: Antiinflammatory activity in po dosed carrageenan-induced paw edema Sprague-Dawley rat model assessed as inhibition of hind paw swelling after 5 hrs post carrageenan challenge. Format: functional. A digest of the protocol: (§1)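 Male SD rats, fasted overnight plus up to 6 h more. Baseline hind paw volume taken by water plethysmometer. A single oral dose was given in a biologically acceptable medium. 2 h later, under anaesthesia, 1% carrageenan in PBS was injected subcutaneously into both hind paws. Volume was read 3 h post challenge, and swelling was taken as post-challenge minus baseline.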

In series [3] the test system is Rattus norvegicus. The series can be described thus: Toxicity in carrageenan-induced paw edema Sprague-Dawley rat model assessed as increase in blood glucose level at 30 mg/kg, po measured […] by glucometer. Also on record: dose 30 mg/kg, route oral. Format: organism-based. The following applies: in vivo. The procedure, abridged:
(§2)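 Carrageenan paw edema rats (male SD, fasted, single oral dose, carrageenan 2 h postdose). Blood glucose was read by glucometer on tail-nick samples, at baseline and 5 h after dosing.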
In general terms: In the carrageenan paw model, swelling and tenderness develop within hours.

For series [4], the system named is Rattus norvegicus. The series can be described thus: Serum concentration in fasted Sprague-Dawley rat at 7.5 mg/kg, po after 6 hrs. The following applies: in vivo.
Series [5] is described as follows: Selectivity ratio of Ki of GRapha to Ki of estrogen receptor alpha.
The test system of series [6] is Rattus norvegicus. Kind of series: Antiinflammatory activity against carrageenan-induced paw edema Sprague-Dawley rat model assessed as inhibition of hind paw swelling at 30 mg/kg, po measured after 5 hrs post carrageenan challenge. Format: functional. The following applies: Rattus norvegicus, Sprague-Dawley, po, 5 h. A digest of the protocol: as §1
The subject of series [7] is Rattus norvegicus. Kind of series: Serum concentration in fasted Sprague-Dawley rat at 15 mg/kg, po after 6 hrs. The following applies: in vivo.
In a further series the target is T1, Estrogen receptor (Homo sapiens, UniProt P03372).
T1 sequence (P03372 whole entry): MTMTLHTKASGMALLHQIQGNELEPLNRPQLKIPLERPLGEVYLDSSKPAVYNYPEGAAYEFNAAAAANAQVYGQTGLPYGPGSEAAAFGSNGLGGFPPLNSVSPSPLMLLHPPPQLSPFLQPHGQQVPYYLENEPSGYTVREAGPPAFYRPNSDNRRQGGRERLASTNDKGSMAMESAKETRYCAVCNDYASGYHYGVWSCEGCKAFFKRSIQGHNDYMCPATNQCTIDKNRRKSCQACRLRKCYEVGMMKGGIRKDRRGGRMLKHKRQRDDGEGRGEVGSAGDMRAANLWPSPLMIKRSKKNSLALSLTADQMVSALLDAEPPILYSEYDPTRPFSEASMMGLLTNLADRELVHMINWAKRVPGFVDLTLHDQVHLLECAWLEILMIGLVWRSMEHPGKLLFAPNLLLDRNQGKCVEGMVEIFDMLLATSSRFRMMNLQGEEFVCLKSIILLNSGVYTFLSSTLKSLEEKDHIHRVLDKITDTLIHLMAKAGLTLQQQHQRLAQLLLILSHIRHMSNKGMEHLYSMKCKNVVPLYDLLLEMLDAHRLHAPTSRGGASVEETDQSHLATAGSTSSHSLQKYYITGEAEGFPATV
The series can be described thus: Binding affinity to ERalpha by fluorescence polarization assay. The procedure, abridged: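 Fluorescence polarization competition of test compound against a fluorescently labelled ligand for binding to full-length receptor or its ligand-binding domain.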

Series [8] deals with Rattus norvegicus. Kind of series: Toxicity in fasted Sprague-Dawley rat assessed as induction of TAT activity in liver homogenates at 7.5 to 30 mg/kg, po after 6 hrs. The following applies: in vivo. Also on record: dose 7.5-30 mg/kg, route oral. The series is classed as organism-based. A digest of the protocol: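 Male SD rats, fasted, single oral dose. Liver was biopsied 6 h postdose, snap frozen, homogenised in 150 mM KCl and centrifuged. Protein-normalised supernatants were assayed for TAT activity, read as OD at 340 nm. Values are given as % of TAT activity in prednisolone-treated (30 mg/kg) rats.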

The subject of series [9] is Rattus norvegicus. The series can be described thus: Toxicity in carrageenan-induced paw edema Sprague-Dawley rat model assessed as increase in blood glucose level at 50 mg/kg, po measured […] by glucometer. Format: organism-based. Also on record: dose 50 mg/kg, route oral. The following applies: in vivo. A digest of the protocol:
as §2

Series [10] relates to Rattus norvegicus. Kind of series: Antiinflammatory activity against carrageenan-induced paw edema Sprague-Dawley rat model assessed as inhibition of hind paw swelling at 50 mg/kg administered as po single dose after 5 hrs post carrageenan challenge. Format: functional. A digest of the protocol:
as §1

Series [11] concerns Rattus norvegicus. Kind of series: Toxicity in carrageenan-induced paw edema Sprague-Dawley rat model assessed as increase in blood glucose level at 100 mg/kg, po measured […] by glucometer. Format: organism-based. The following applies: in vivo. Also on record: dose 100 mg/kg, route oral. A digest of the protocol: as §2
The subject of series [12] is Rattus norvegicus. The series can be described thus: Antiinflammatory activity against carrageenan-induced paw edema Sprague-Dawley rat model assessed as inhibition of hind paw swelling at 100 mg/kg, po measured after 5 hrs post carrageenan challenge. The series is classed as functional. The procedure, abridged:
as §1

As usually defined, the ED50 is the dose at which the effect has come halfway, by size or by number of responders. The inhibition in vivo is the relative decrease from the control value, in per cent. The term Ki denotes a measure of affinity in units of concentration, obtained from inhibition or displacement. Higher therefore signals a looser hold on the target. Consider `CC(C)(C(=O)Nc1nncs1)[C@H]1c2ccccc2Oc2cc(O)ccc21`, for which the figures for the serum concentration in the series with Rattus norvegicus [1], with Rattus norvegicus [4] and with Rattus norvegicus [7] were 311 nM, 59 nM and 157 nM, respectively. Further, the Activity entry was “Dose-dependent effect” in the series with Rattus norvegicus [2], under 1% with Rattus norvegicus [3] and “Non-toxic” with Rattus norvegicus [8]. The ED50 in the series with Rattus norvegicus [2] was determined as 44 mg/kg. The Ratio Ki in [5] was over 6800. For the same compound, the inhibition in vivo at 30 mg/kg with Rattus norvegicus [6] came out at 56%. For the same compound, the affinity at Estrogen receptor, expressed as Ki, was 5.5 µM.
For the compound `CC(C)(C(=O)Nc1nccs1)[C@H]1c2ccccc2Oc2cc(O)ccc21`, the Ratio Ki in series [5] was over 6800. Further, the Ki on Estrogen receptor was 2.3 µM.
In the case of `CC(C)(C(=O)Nc1nccs1)[C@@H](c1ccccc1)c1ccc(O)c(F)c1`, in the series on Rattus norvegicus [2], the Activity result is “Dose-dependent effect” and the 50% effective dose (ED50) was 45 mg/kg. Further, the Ratio Ki in [5] was over 6800. In the series with Rattus norvegicus [9], the Activity is recorded as under 1%. Also, the inhibition in vivo at 50 mg/kg with Rattus norvegicus [10] was 61%. Moreover, the inhibition constant (Ki) on Estrogen receptor is over 50 µM.
`CC(C)(C(=O)Nc1nccs1)[C@@H](c1ccccc1)c1ccc(O)cc1`: the Activity entry with Rattus norvegicus [11] is “Non-toxic”. Further, the Ratio Ki in [5] was over 6800. In addition, the inhibition in vivo at 100 mg/kg in the series on Rattus norvegicus [12] stood at 46%. The same compound returned a Ki on Estrogen receptor of over 100 µM.
Consider `CC(C)(C(=O)Nc1nccs1)[C@@H](c1ccccc1)c1ccc(O)c(Br)c1`, for which the Ratio Ki in series [5] is over 6800. Further, the Ki on Estrogen receptor was over 50 µM.
